Reference: ChEMBL document CHEMBL1765074, “Synthesis, evaluation and structural studies of antiproliferative tubulin-targeting azetidin-2-ones” (Bioorg Med Chem, 2011)

Key:
MCF7 [1] = assay: Antiproliferative activity against human MCF7 cells by MTT assay; type: functional, cell-based
How it was run: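 MCF-7 cells grown in Eagle's MEM with 10% FBS, 2 mM L-glutamine, penicillin/streptomycin and 1% non-essential amino acids. Seeded at 2.5×10^4 cells/mL, left 24 h at 37°C, then treated 72 h across 1 nM–100 μM from ethanol stocks (vehicle 1% v/v). MTT at 1 mg/mL final for 2 h in darkness, DMSO solubilisation, absorbance read. IC50 is the mean of at least three experiments in triplicate.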

NCI-H522 = assay: Antiproliferative activity against human NCI-H522 cells; type: functional; conditions: read-out: LC50 (the source's name)
SNB-19 = assay: Antiproliferative activity against human SNB19 cells; type: functional; conditions: read-out: LC50 (the source's name)
SNB-75 = assay: Antiproliferative activity against human SNB75 cells; type: functional; conditions: read-out: LC50 (the source's name)
NCI-H23 = assay: Antiproliferative activity against human NCI-H23 cells; type: functional; conditions: read-out: LC50 (the source's name)
EKVX = assay: Antiproliferative activity against human EKVX cells; type: functional; conditions: read-out: LC50 (the source's name)
SK-MEL-2 = assay: Antiproliferative activity against human SK-MEL-2 cells; type: functional; conditions: read-out: LC50 (the source's name)
HCT-116 = assay: Antiproliferative activity against human HCT116 cells; type: functional; conditions: read-out: LC50 (the source's name)
OVCAR-5 = assay: Antiproliferative activity against human OVCAR5 cells; type: functional; conditions: read-out: LC50 (the source's name)
U-251 = assay: Antiproliferative activity against human U251 cells; type: functional; conditions: read-out: LC50 (the source's name)
SK-MEL-28 = assay: Antiproliferative activity against human SK-MEL-28 cells; type: functional; conditions: read-out: LC50 (the source's name)
HL-60(TB) = assay: Antiproliferative activity against human HL-60(TB) cells; type: functional; conditions: read-out: LC50 (the source's name)
DU-145 = assay: Antiproliferative activity against human DU145 cells; type: functional; conditions: read-out: LC50 (the source's name)
KM12 = assay: Antiproliferative activity against human KM12 cells; type: functional; conditions: read-out: LC50 (the source's name)
COLO 205 = assay: Antiproliferative activity against human COLO205 cells; type: functional; conditions: read-out: LC50 (the source's name)
MDA-MB-231 [2] = assay: Antiproliferative activity against human MDA-MB-231 cells; type: functional; conditions: read-out: LC50 (the source's name)
NCI-H226 = assay: Antiproliferative activity against human NCI-H226 cells; type: functional; conditions: read-out: LC50 (the source's name)
UO-31 = assay: Antiproliferative activity against human UO31 cells; type: functional; conditions: read-out: LC50 (the source's name)
K562 = assay: Antiproliferative activity against human K562 cells; type: functional; conditions: read-out: LC50 (the source's name)
Malme-3M = assay: Antiproliferative activity against human MALME-3M cells; type: functional; conditions: read-out: LC50 (the source's name)
HOP-92 = assay: Antiproliferative activity against human HOP92 cells; type: functional; conditions: read-out: LC50 (the source's name)
RPMI-8226 = assay: Antiproliferative activity against human RPMI8226 cells; type: functional; conditions: read-out: LC50 (the source's name)
LOX IMVI = assay: Antiproliferative activity against human LOXIMVI cells; type: functional; conditions: read-out: LC50 (the source's name)
UACC-257 = assay: Antiproliferative activity against human UACC257 cells; type: functional; conditions: read-out: LC50 (the source's name)
HCT-15 = assay: Antiproliferative activity against human HCT15 cells; type: functional; conditions: read-out: LC50 (the source's name)
MCF7 [3] = assay: Antiproliferative activity against human MCF7 cells; type: functional; conditions: read-out: LC50 (the source's name)
OVCAR-8 = assay: Antiproliferative activity against human OVCAR8 cells; type: functional; conditions: read-out: LC50 (the source's name)
ACHN = assay: Antiproliferative activity against human ACHN cells; type: functional; conditions: read-out: LC50 (the source's name)
CCRF-CEM = assay: Antiproliferative activity against human CCRF-CEM cells; type: functional; conditions: read-out: LC50 (the source's name)
SF-268 = assay: Antiproliferative activity against human SF268 cells; type: functional; conditions: read-out: LC50 (the source's name)
OVCAR-4 = assay: Antiproliferative activity against human OVCAR4 cells; type: functional; conditions: read-out: LC50 (the source's name)
SF-539 = assay: Antiproliferative activity against human SF539 cells; type: functional; conditions: read-out: LC50 (the source's name)
NCI-H460 = assay: Antiproliferative activity against human NCI-H460 cells; type: functional; conditions: read-out: LC50 (the source's name)
SN12C = assay: Antiproliferative activity against human SN12C cells; type: functional; conditions: read-out: LC50 (the source's name)
HCC 2998 = assay: Antiproliferative activity against human HCC2998 cells; type: functional; conditions: read-out: LC50 (the source's name)
SF-295 = assay: Antiproliferative activity against human SF295 cells; type: functional; conditions: read-out: LC50 (the source's name)
HOP-62 = assay: Antiproliferative activity against human HOP62 cells; type: functional; conditions: read-out: LC50 (the source's name)
TK-10 = assay: Antiproliferative activity against human TK10 cells; type: functional; conditions: read-out: LC50 (the source's name)
MDA-MB-231 [4] = assay: Antiproliferative activity against human MDA-MB-231 cells by MTT assay; type: functional, cell-based
How it was run: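 MDA-MB-231 cells in DMEM with 10% FBS, 2 mM L-glutamine and penicillin/streptomycin were seeded at 2.5×10^4 cells/mL and held 24 h at 37°C. They then got ethanol-stock compound over 1 nM–100 μM (vehicle 1% v/v ethanol) for 72 h. MTT at 1 mg/mL final was added for 2 h in the dark, then DMSO for 20 min before absorbance. Untreated = 100% viability. IC50 is the mean ± S.E.M. of ≥3 triplicate experiments.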

NCI/ADR-RES = assay: Antiproliferative activity against human NCI/ADR-RES cells; type: functional; conditions: read-out: LC50 (the source's name)
A498 = assay: Antiproliferative activity against human A498 cells; type: functional; conditions: read-out: LC50 (the source's name)
IGROV-1 = assay: Antiproliferative activity against human IGROV1 cells; type: functional; conditions: read-out: LC50 (the source's name)
UACC-62 = assay: Antiproliferative activity against human UACC62 cells; type: functional; conditions: read-out: LC50 (the source's name)
M14 = assay: Antiproliferative activity against human M14 cells; type: functional; conditions: read-out: LC50 (the source's name)
SK-OV-3 = assay: Antiproliferative activity against human SKOV3 cells; type: functional; conditions: read-out: LC50 (the source's name)
[5] = Antiproliferative activity against human […] cells; type: functional; conditions: read-out: LC50 (the source's name)
BT-549 = assay: Antiproliferative activity against human BT549 cells; type: functional; conditions: read-out: LC50 (the source's name)
MOLT-4 = assay: Antiproliferative activity against human MOLT4 cells; type: functional; conditions: read-out: LC50 (the source's name)
RXF 393 = assay: Antiproliferative activity against human RXF393 cells; type: functional; conditions: read-out: LC50 (the source's name)
MDA-MB-435 = assay: Antiproliferative activity against human MDA-MB-435 cells; type: functional; conditions: read-out: LC50 (the source's name)
PC-3 = assay: Antiproliferative activity against human PC3 cells; type: functional; conditions: read-out: LC50 (the source's name)
CAKI-1 = assay: Antiproliferative activity against human Caki1 cells; type: functional; conditions: read-out: LC50 (the source's name)
786-0 = assay: Antiproliferative activity against human 786-0 cells; type: functional; conditions: read-out: LC50 (the source's name)
A549 = assay: Antiproliferative activity against human A549 cells; type: functional; conditions: read-out: LC50 (the source's name)
MDA-MB-468 = assay: Antiproliferative activity against human MDA-MB-468 cells; type: functional; conditions: read-out: LC50 (the source's name)
SW-620 = assay: Antiproliferative activity against human SW620 cells; type: functional; conditions: read-out: LC50 (the source's name)
SK-MEL-5 = assay: Antiproliferative activity against human SK-MEL-5 cells; type: functional; conditions: read-out: LC50 (the source's name)
T47D = assay: Antiproliferative activity against human T47D cells; type: functional; conditions: read-out: LC50 (the source's name)

In the case of `COc1ccc([C@H]2N(c3cc(OC)c(OC)c(OC)c3)C(=O)C2(c2ccccc2)c2ccccc2)cc1` (mixture of isomers), the IC50 (MCF7 [1]) is reported as 43.2 µM.
For `COc1ccc([C@@H]2C(c3cccs3)C(=O)N2c2cc(OC)c(OC)c(OC)c2)cc1` (mixture of isomers), the CC50 (NCI-H522) was over 100 µM, the CC50 (SNB-19) was over 100 µM and the CC50 (SNB-75) was over 100 µM. For the same molecule, the CC50 (NCI-H23) was over 100 µM, the CC50 (EKVX) was over 100 µM and the CC50 (SK-MEL-2) was over 100 µM. For the same molecule, the CC50 (HCT-116) was over 100 µM, the CC50 (OVCAR-5) was over 100 µM and the CC50 (U-251) was over 100 µM. It also gave a CC50 (SK-MEL-28) of over 100 µM, a CC50 (HL-60(TB)) of over 100 µM and a CC50 (DU-145) of over 100 µM. For the same molecule, the CC50 (KM12) was over 100 µM, the CC50 (COLO 205) was over 100 µM and the CC50 (MDA-MB-231 [2]) was over 100 µM. For the same molecule, the CC50 (NCI-H226) was over 100 µM, the CC50 (UO-31) was over 100 µM and the CC50 (K562) was over 100 µM. It also gave a CC50 (Malme-3M) of over 100 µM, a CC50 (HOP-92) of over 100 µM and a CC50 (RPMI-8226) of over 100 µM. The CC50 (LOX IMVI) was over 100 µM, the CC50 (UACC-257) was over 100 µM and the CC50 (HCT-15) was over 100 µM. The CC50 (MCF7 [3]) was over 100 µM, the IC50 (MCF7 [1]) was 0.064 µM and the CC50 (OVCAR-8) was over 100 µM. It also gave a CC50 (ACHN) of over 100 µM, a CC50 (CCRF-CEM) of over 100 µM and a CC50 (SF-268) of over 100 µM. For the same molecule, the CC50 (OVCAR-4) was over 100 µM, the CC50 (SF-539) was over 100 µM and the CC50 (NCI-H460) was over 100 µM. It also gave a CC50 (SN12C) of over 100 µM, a CC50 (HCC 2998) of over 100 µM and a CC50 (SF-295) of over 100 µM. For the same molecule, the CC50 (HOP-62) was over 100 µM, the CC50 (TK-10) was over 100 µM and the IC50 (MDA-MB-231 [4]) was 0.19 µM. The CC50 (NCI/ADR-RES) was over 100 µM, the CC50 (A498) was over 100 µM and the CC50 (IGROV-1) was over 100 µM. The CC50 (UACC-62) was over 100 µM, the CC50 (M14) was over 100 µM and the CC50 (SK-OV-3) was over 100 µM. The CC50 [5] was over 100 µM, the CC50 (BT-549) was over 100 µM and the CC50 (MOLT-4) was over 100 µM. The CC50 (RXF 393) was over 100 µM, the CC50 (MDA-MB-435) was over 100 µM and the CC50 (PC-3) was over 100 µM. For the same molecule, the CC50 (CAKI-1) was over 100 µM, the CC50 (786-0) was over 100 µM and the CC50 (A549) was over 100 µM. It also gave a CC50 (MDA-MB-468) of over 100 µM, a CC50 (SW-620) of over 100 µM and a CC50 (SK-MEL-5) of over 100 µM. It also gave a CC50 (T47D) of over 100 µM.
With `COc1ccc([C@@H]2C(Cc3cccs3)C(=O)N2c2cc(OC)c(OC)c(OC)c2)cc1` (mixture of isomers) the IC50 (MCF7 [1]) was 1.64 µM.
In the case of `COc1cc(N2C(=O)[C@H](c3cccs3)[C@H]2c2ccc3ccccc3c2)cc(OC)c1OC` (mixture of isomers), the IC50 (MCF7 [1]) is reported as 0.12 µM.
`COc1cc(N2C(=O)[C@H](c3cccs3)[C@H]2c2cccs2)cc(OC)c1OC` (mixture of isomers) gave an IC50 (MCF7 [1]) of 0.91 µM.
In the case of `COc1ccc([C@@H]2C(c3cccs3)C(=O)N2c2cc(OC)c(OC)c(OC)c2)cc1[N+](=O)[O-]` (mixture of isomers), the IC50 (MCF7 [1]) is reported as 0.37 µM.
For `COc1ccc([C@@H]2C(c3cccc4ccccc34)C(=O)N2c2cc(OC)c(OC)c(OC)c2)cc1` (mixture of isomers), the IC50 (MCF7 [1]) was 11.3 µM.
With `COc1ccc([C@@H]2C(c3ccc4ccccc4c3)C(=O)N2c2cc(OC)c(OC)c(OC)c2)cc1` (mixture of isomers) the IC50 (MCF7 [1]) was 2.5 µM.
In the case of `COc1ccc([C@@H]2C(c3ccoc3)C(=O)N2c2cc(OC)c(OC)c(OC)c2)cc1` (mixture of isomers), the IC50 (MCF7 [1]) is reported as 0.15 µM.
`COc1ccc([C@@H]2C(c3ccsc3)C(=O)N2c2cc(OC)c(OC)c(OC)c2)cc1` (mixture of isomers) showed an IC50 (MCF7 [1]) of 0.06 µM.
With `COc1ccc([C@@H]2C(c3ccc(C)s3)C(=O)N2c2cc(OC)c(OC)c(OC)c2)cc1` (mixture of isomers) the IC50 (MCF7 [1]) was 0.25 µM.
Work on `COc1ccc([C@@H]2C(c3cc4ccccc4s3)C(=O)N2c2cc(OC)c(OC)c(OC)c2)cc1` (mixture of isomers) yielded an IC50 (MCF7 [1]) of 0.85 µM.
`COc1ccc([C@@H]2[C@@H](C(O)c3ccsc3)C(=O)N2c2cc(OC)c(OC)c(OC)c2)cc1` (mixture of isomers) gave an IC50 (MCF7 [1]) of 0.99 µM.
In the case of `COc1cc(N2C(=O)[C@H](c3cccs3)[C@H]2c2cccc3ccccc23)cc(OC)c1OC` (racemic), the IC50 (MCF7 [1]) is reported as 0.62 µM.
